Test results reported in ChEMBL document CHEMBL2021927, “Synthesis and evaluation of the cytotoxicities of tetraindoles: observation that the 5-hydroxy tetraindole (SK228) induces G₂ arrest and apoptosis in human breast cancer cells” (J Med Chem, 2012).
Activity calls are given as the source filed them. The rule behind the calls is not given here.

Tests used:
MCF7 [1] = assay: Ratio of IC50 for 3,3'-diindolylmethane to compound for human MCF7 cells after 48 hrs by MTT assay; format: functional
MDA-MB-231 [2] = assay: Antiproliferative activity against human MDA-MB-231 cells assessed as decrease in cell count at 0.1 to 0.8 uM by trypan blue dye exclusion assay; format: functional, cell-based; details: TDE = time-dependent effect
In short: (§1)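 MDA-MB-231 cells seeded at 2 × 10^5 per well in 6-well plates, treated 24 h later in triplicate with compound (0.1–0.8 μM) or DMSO vehicle in 10% FBS DMEM/F12. Cells harvested by trypsinization at 24, 48 and 72 h, stained with 0.4% trypan blue and counted on a hemocytometer; three independent experiments.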

MDA-MB-231 [3] = assay: Antiproliferative activity against human MDA-MB-231 cells assessed as decrease in cell count after 72 hrs by trypan blue dye exclusion assay; format: functional, cell-based; in short: as §1
SW480 [4] = assay: Growth inhibition of human SW480 cells after 48 hrs by MTT assay; format: functional, cell-based; details: SW480, 48 h
SW-620 = assay: Growth inhibition of human SW620 cells after 48 hrs by MTT assay; format: functional, cell-based; details: SW-620, 48 h
SW48 [5] = assay: Growth inhibition of human SW48 cells after 48 hrs by MTT assay; format: functional, cell-based; details: SW48, 48 h
[6] = Growth inhibition of human U87MG cells after 48 hrs by MTT assay; format: functional, cell-based, U-87MG ATCC; details: U-87 MG
A549 [7] = assay: Growth inhibition of human A549 cells after 48 hrs by MTT assay; format: functional, cell-based; details: A549, 48 h
Detroit 551 = assay: Growth inhibition of human Detroit 551 cells after 48 hrs by MTT assay; format: cell-based; details: Detroit 551, 48 h
[8] = Growth inhibition of human Detroit 551 cells at 20 uM after 48 hrs by MTT assay; format: cell-based; details: read-out: GI
In short: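 MTT viability assay with 48 h exposure at a single 20 μM concentration. Result given as percent inhibition of cell growth; n = 3.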

MDA-MB-361 [9] = assay: Selectivity ratio of IC50 for human MT10 cells to IC50 for human MDA-MB-361 cells
In short: (§2)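 Ratio of the IC50 in normal M10 cells to the IC50 in each cancer line. […] The paper reports the fold difference as the normal-cell to tumour-cell IC50 ratio.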

MDA-MB-468 [10] = assay: Selectivity ratio of IC50 for human MT10 cells to IC50 for human MDA-MB-468 cells; in short: as §2
SW480 [11] = assay: Selectivity ratio of IC50 for human MT10 cells to IC50 for human SW480 cells; in short: as §2
[12] = Selectivity ratio of IC50 for human MT10 cells to IC50 for human SW620 cells; format: ADME, cell-based, SW-620; details: MT10 cells and SW620 cells; in short: as §2
SW48 [13] = assay: Selectivity ratio of IC50 for human MT10 cells to IC50 for human SW48 cells; in short: as §2
A549 [14] = assay: Selectivity ratio of IC50 for human MT10 cells to IC50 for human A549 cells; in short: as §2
MDA-MB-231 [15] = assay: Selectivity ratio of IC50 for human MT10 cells to IC50 for human MDA-MB-231 cells; in short: as §2
MCF7 [16] = assay: Selectivity ratio of IC50 for human MT10 cells to IC50 for human MCF7 cells; in short: as §2
MDA-MB-361 [17] = assay: Selectivity ratio of IC50 for human Detroit 551 cells to IC50 for human MDA-MB-361 cells
MDA-MB-468 [18] = assay: Selectivity ratio of IC50 for human Detroit 551 cells to IC50 for human MDA-MB-468 cells
MDA-MB-231 [19] = assay: Selectivity ratio of IC50 for human Detroit 551 cells to IC50 for human MDA-MB-231 cells
MCF7 [20] = assay: Selectivity ratio of IC50 for human Detroit 551 cells to IC50 for human MCF7 cells
MDA-MB-231 [21] = assay: Cell cycle arrest in human MDA-MB-231 cells at accumulation at G1 phase at 0.8 uM after 24 hrs by propidium iodide staining-based flow cytometric analysis (reference value: 48%); format: functional
MDA-MB-231 [22] = assay: Cell cycle arrest in human MDA-MB-231 cells at accumulation at S phase at 0.8 uM after 24 hrs by propidium iodide staining-based flow cytometric analysis (reference value: 20%); format: functional
MDA-MB-231 [23] = assay: Cell cycle arrest in human MDA-MB-231 cells at accumulation at subG1 phase at 0.8 uM after 24 hrs by propidium iodide staining-based flow cytometric analysis (reference value: 2%); format: functional
MDA-MB-231 [24] = assay: Cell cycle arrest in human MDA-MB-231 cells at accumulation at G1 phase at 0.8 uM after 48 hrs by propidium iodide staining-based flow cytometric analysis (reference value: 45%); format: functional
MDA-MB-231 [25] = assay: Cell cycle arrest in human MDA-MB-231 cells at accumulation at G2/M phase at 0.8 uM after 48 hrs by propidium iodide staining-based flow cytometric analysis (reference value: 32%); format: functional
MDA-MB-231 [26] = assay: Cell cycle arrest in human MDA-MB-231 cells at accumulation at subG1 phase at 0.8 uM after 48 hrs by propidium iodide staining-based flow cytometric analysis (reference value: 3%); format: functional
MDA-MB-231 [27] = assay: Increase in cyclin B1 expression in human MDA-MB-231 cells after 48 hrs by Western blot analysis; format: functional, cell-based
In short: (§3)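 MDA-MB-231 cells treated with 0.2, 0.4 or 0.8 μM for 24 and 48 h. Attached and floating cells were lysed in RIPA-type buffer with protease inhibitors, and protein was quantified by BCA. Equal protein was run on 10%/15% SDS-PAGE and transferred to nitrocellulose. Blots were probed 1 h at room temperature for phospho-cdc2, cyclin B1, caspase-3, bak/bcl-2 or actin loading control, with HRP secondary and ECL detection.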

MDA-MB-231 [28] = assay: Increase in cdc2 phosphorylation at Tyr15 expression in human MDA-MB-231 cells after 24 hrs by Western blot analysis; format: functional, cell-based; in short: as §3
MDA-MB-231 [29] = assay: Decrease in cyclin B1 expression in human MDA-MB-231 cells at 0.8 uM after 48 hrs by Western blot analysis; format: functional, cell-based; in short: as §3
MDA-MB-231 [30] = assay: Induction of apoptosis in human MDA-MB-231 cells assessed as increase in early apoptotic cells at 0.4 uM by annexinV propidium iodide staining-based flow cytometric analysis; format: functional, cell-based; details: TDE = time-dependent effect
In short: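 MDA-MB-231 cells treated with 0.4 μM, washed twice in PBS and stained with annexin V-FITC/propidium iodide. Populations scored as viable (both negative), early apoptotic (annexin V positive, PI negative) or late apoptotic/dead (both positive).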

MDA-MB-231 [31] = assay: Induction of apoptosis in human MDA-MB-231 cells assessed as DNA ladder formation at 0.4 to 1.6 uM after 48 hrs by agarose gel electrophoretic analysis; format: functional, cell-based
In short: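 MDA-MB-231 cells seeded at 1 × 10^6 per dish, treated 24 h later with 0, 0.4, 0.8, 1.2 or 1.6 μM or DMSO for 48 h at 37 °C, 5% CO2. Cells lysed in TE buffer with 0.25% NP40 (pH 7.5). Lysate digested with RNase A then proteinase K, each 1 h at 37 °C. DNA resolved on 1.8% agarose gel.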

MDA-MB-231 [32] = assay: Induction of apoptosis in human MDA-MB-231 cells assessed as bak protein level after 24 hrs by Western blot analysis; format: functional, cell-based; in short: as §3
MDA-MB-231 [33] = assay: Induction of apoptosis in human MDA-MB-231 cells assessed as bak protein level after 48 hrs by Western blot analysis; format: functional, cell-based; in short: as §3
MDA-MB-231 [34] = assay: Induction of apoptosis in human MDA-MB-231 cells assessed as PARP cleavage after 24 to 48 hrs by Western blot analysis; format: functional, cell-based

IC50 (SW480 [4]): 370 nM
IC50 (SW-620): 980 nM
IC50 (SW48 [5]): 880 nM
IC50 (A549 [7]): 2890 nM
SMILES: Oc1ccc2[nH]cc(C(c3ccc(C(c4c[nH]c5ccc(O)cc45)c4c[nH]c5ccc(O)cc45)cc3)c3c[nH]c4ccc(O)cc34)c2c1
Ratio IC50 (MCF7 [1]): 57
Activity (MDA-MB-231 [2]): tde
Activity (MDA-MB-231 [3]): Dose-dependent effect
IC50 [6]: 2730 nM
IC50 (Detroit 551): > 20000 nM
inhibition at 48 h, 20 µM [8]: 47%
Ratio IC50 (MDA-MB-361 [9]): 2.8
Ratio IC50 (MDA-MB-468 [10]): 7
Ratio IC50 (SW480 [11]): 15.7
selectivity ratio [12]: 5.9
Ratio IC50 (SW48 [13]): 6.6
Ratio IC50 (A549 [14]): 2
Ratio IC50 (MDA-MB-231 [15]): 12.9
Ratio IC50 (MCF7 [16]): 6.6
Ratio IC50 (MDA-MB-361 [17]): > 9.7
Ratio IC50 (MDA-MB-468 [18]): > 24
Ratio IC50 (MDA-MB-231 [19]): > 44
Ratio IC50 (MCF7 [20]): > 22.7
Activity (MDA-MB-231 [21]): 31%
Activity (MDA-MB-231 [22]): 23%
Activity (MDA-MB-231 [23]): 6%
Activity (MDA-MB-231 [24]): 25%
Activity (MDA-MB-231 [25]): 34%
Activity (MDA-MB-231 [26]): 21%
Activity (MDA-MB-231 [27]): Dose-dependent effect
Activity (MDA-MB-231 [28]): Dose-dependent effect
Activity (MDA-MB-231 [29]): Active
Activity (MDA-MB-231 [30]): tde
Activity (MDA-MB-231 [31]): Active
Activity (MDA-MB-231 [32]): Active
Activity (MDA-MB-231 [33]): Active
Activity (MDA-MB-231 [34]): Dose-dependent effect
